Measurements pooled from the literature.
Protocols differ between the studies behind these lines.
Target: Protein kinase C theta type (PRKCQ, Homo sapiens, UniProt Q04759)

| SMILES | observed | technique | tested at | remaining binding |
| --- | --- | --- | --- | --- |
| CS(=O)(=O)N1CCCC(NC(=O)[C@H](CCC2CCCCC2)NC(=O)c2ccc(CNC(=O)c3cnc4ccccn34)cc2)C1 (stereo partly shown) | cell-free assay | competition with immobilised ligand | 0.1 µM | 97% |
| CN(C)c1ncc(F)c(-c2cnn3ncccc23)n1 | binding | – | 1 µM | 100% |
| O=C(NC[C@@H]1[C@H]2CN(C(=O)OCc3cc(C(F)(F)F)cc(C(F)(F)F)c3)C[C@@H]12)c1ccc2[nH]nnc2c1 | cell-free assay | competition with immobilised ligand | 1 µM | 100% |
| O=C(c1ccc(Nc2ncc(Cl)c(-c3cc4ccccc4s3)n2)cc1)N1CCC(N2CCCC2)CC1 | binding | competition with immobilised ligand | 1 µM | 23% |
| O=C(NCC1CCOCC1)c1n[nH]cc1NC(=O)c1c(F)cccc1F | binding | competition with immobilised ligand | 1 µM | 100% |
| O=C(c1ccc(Nc2nccc(-c3cc4ccccc4s3)n2)cc1)N1CCC(N2CCCC2)CC1 | binding | competition with immobilised ligand | 1 µM | 56% |
| O=C(Nc1ccc(Oc2ccc(F)cc2)cc1)N1CCc2ncccc2[C@H]1c1ccc(F)cc1 | cell-free assay | competition with immobilised ligand | 1 µM | 95% |
| c1cncc(-c2cccc(Nc3nccc(NC4CCCCC4)n3)c2)c1 | binding | competition with immobilised ligand | 10 µM | 8.3% |
| Cc1c(NC(=O)c2cc(C(N)=O)nc3cc(F)ccc23)c(C(F)(F)F)nn1Cc1ccc(C#N)cc1 | cell-free assay | competition with immobilised ligand | 1 µM | 80% |
| c1cnn2ncc(-c3ccnc(N4CCC45COC5)n3)c2c1 | binding | – | 1 µM | 86% |
| CCOCCn1cc(C(=O)Nc2ccc(-n3nc(-c4cccnc4)cc3C(F)(F)F)cn2)ccc1=O | cell-free assay | competition with immobilised ligand | 1 µM | 73% |
| CNC(=O)[C@@H]1CC[C@@H](n2c(-c3ccc4cnccc4c3)nc3ccc(C(=O)NCc4cccc(C(N)=O)c4)cc32)C1 | binding | competition with immobilised ligand | 1 µM | 63% |
| COc1ccc2c(c1)O[C@@H](c1ccc(OC)c(OC)c1)C[C@H]2NC(=O)C1(c2ccc3c(c2)OC(F)(F)O3)CC1 | cell-free assay | competition with immobilised ligand | 1 µM | 98% |
| C[C@@H]1CCN(c2nccc(-c3cnn4ncccc34)n2)C1 | binding | – | 1 µM | 67% |
| COc1ncc2cc3ccccc3nc2c1C#N | cell-free assay | competition with immobilised ligand | 5 µM | 94% |
| C[C@@H](c1ccc(-n2cnc3c(N)ncnc32)cc1)N1CCc2nn(C)c(Cc3ccccc3)c2C1=O | binding | competition with immobilised ligand | 0.1 µM | 100% |
| N[C@@H]1CCN(c2nccc(-c3cnn4ncccc34)n2)C1 | binding | – | 1 µM | 100% |
| Cc1cnc(Nc2ccc(C(=O)N3CCC(N4CCCC4)CC3)cc2)nc1-c1cc2ccccc2s1 | binding | competition with immobilised ligand | 1 µM | 27% |
| CN(CCCC(F)(F)F)c1nccc(-c2cnn3ncccc23)n1 | binding | – | 1 µM | 100% |
| CS(=O)(=O)N1CCCC(NC(=O)[C@H](CCC2CCCCC2)NC(=O)c2ccc(CNc3ncnc4c3nnn4-c3ccccc3)cc2)C1 (stereo partly shown) | cell-free assay | competition with immobilised ligand | 0.1 µM | 90% |
| CC1CCCN1c1nccc(-c2cnn3ncccc23)n1 (stereo not shown) | binding | – | 1 µM | 100% |
| Nc1ncc2c(n1)-c1c([nH]c3ccc(C#CC4CC4)cc13)CCCC2 | binding | competition with immobilised ligand | 1 µM | 98% |
